PglD inh = inhibitors of Campylobacter jejuni PglD acetyltransferase; purified PglD enzyme, DTNB colorimetric CoA detection; inhibition, % at 12.5 µM; 360,000 compounds, 0.098% hits; in the data active = inhibition above about 16%, passing the limit was not always enough
Yeast superoxide = lowers age-related superoxide in aged yeast cells; superoxide response (% of plate mean), % at 10 µM; AID 2690; S. cerevisiae aged cells, superoxide DHE fluorescence; active compounds read low; 330,000 compounds, 0.18% hits;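 active = superoxide response under a set limit, about three screen SD below normal, cut at about 65% in these data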;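 note: yeast aged for seven days with compound at 30 °C before DHE staining; 100% = average MFI of all compound-treated wells on the plate with controls excluded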
rRNA inh HTS = selective bacterial rRNA inhibition in E. coli | AID 720706 | E. coli WT GFP vs humanized-ribosome RFP mutants, fluorescence, 24 h; active compounds read low; DMSO median 0, no signal -100 | GFP signal change (wild-type ribosome), % (no concentration beside the values) | 350,000 compounds, 1.6% hits;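 active = significant combined selectivity score with lowered wild-type GFP, culture density cut under 30%, mutant RFP and density less affected; inactive = any of these conditions unmet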
SUMO Mot1 rescue = blocks SUMOylation pathway, rescuing yeast Mot1-301 growth; S. cerevisiae Mot1-301 growth rescue, ATP luminescence, 38.5C; percent above DMSO median, 100 means doubled; growth rescue, % at 18.8 µM; 320,000 compounds, 1% hits; AID 2716;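 active = every valid replicate shows activation above 250% relative to neutral control wells; inactive = the rest, any valid replicate at or below 250%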;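 note: OY570 slx delta 5 strain wells were the positive control but not used for scaling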
Cneo AK release = causes C. neoformans cell lysis. AID 651654. adenylate kinase release luminescence, 4 h; normalised: neutral wells 0, clomiphene wells 100. 360,000 compounds, 0.2% hits. lysis activity, % at 15 µM;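 active = mean lysis activity across replicates of at least 80%, whatever share of replicates individually reach that level; inactive = mean lysis activity below 80%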
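Assay system: Cryptococcus neoformans yeast cells / Dosing: single-point compound dose / Timing: 4 h at 37 °C static, read 1 h later / Measured by: luminescence of released adenylate kinase using an AK detection reagent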
Yeast Mot1 SUMO = yeast SUMO pathway inhibition in dose response; S. cerevisiae Mot1-301 galactose growth, ATP luminescence, 24 h; -100 = growth of slx-deleted rescue strain; 2,300 tested, under 10 active; growth activity, percent, % at 42 µM; AID 493004; shares compounds with SUMO Mot1 rescue;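 active = Signal drops as the depositor expects, and the fitted half-maximal dose is no more than ten times the top valid tested dose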;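 note: more negative values mean stronger growth rescue toward the control strain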
An asterisk follows results filed as active; x = no result given; + = active, no number. In the library only some 2.2% were active in any assay of this set; here they are far more common.

SMILES	PglD inh	Yeast superoxide	rRNA inh HTS	SUMO Mot1 rescue	Cneo AK release	Yeast Mot1 SUMO
COc1cc(S(=O)(=O)NC2CCCC2)c(OC)cc1C	-3	107	4	435*	-3	0
O=C(CSc1nc2ccc(Nc3nc(N4CCOCC4)nc(N4CCOCC4)n3)cc2s1)N1CCOCC1	x	95	x	382*	x	0
C[C@H]1CN([C@@H](C)CO)C(=O)c2cc(NS(=O)(=O)c3ccc(Cl)cc3)ccc2O[C@@H]1CN(C)Cc1ccncc1	3	x	-1	x	-6	x
C=CCc1ccc(OCCCCN2CCC(C)CC2)c(OC)c1	x	93	x	44	x	x
Cn1ccsc1=NC(=O)c1ccccc1OC(F)F	-5	97	-6	3	-1	x
CC(=O)n1cc([C@H]2C=C(C(=O)N3CCCCCCC3)O[C@@H](OCCCCO)C2)c2ccccc21	48	x	x	x	-12	x
CC(=O)OCC(OC(C)=O)C(OC(C)=O)C(OC(C)=O)C(=O)Nc1ccccc1 (stereo not given)	x	109	13	386*	x	0
Cc1ccc(N2C(=O)c3cccc4c([N+](=O)[O-])ccc(c34)C2=O)c2cccnc12	2	95	6	8	-2	x
C[C@H]1CN([C@@H](C)CO)C(=O)Cc2cc(NC(=O)Nc3ccc4c(c3)OCO4)ccc2O[C@@H]1CN(C)C(=O)NC1CCCCC1	-3	x	2	x	-1	x
COc1cc(-c2nnc(SCC#CCO)o2)cc(OC)c1OC	6	93	0	967*	1	1
Oc1ccccc1-c1cc(C(F)(F)C(F)F)[nH]n1	-4	94	x	872*	0	1
C[C@H](CO)N1C[C@H](C)[C@H](CN(C)C(=O)Nc2ccc(F)cc2)Oc2ncc(C3=CCCC3)cc2C1=O	0	x	-3	x	0	x
Cc1c(C(=O)N/N=C/c2cccnc2)sc(=S)n1C	x	88	x	9	x	x
N#Cc1c(Cn2cncn2)nc(=O)n(-c2ccc(Cl)cc2)c1N	-3	96	5	+	0	0
COc1ccc(OC)c(NC(=O)/C=C/c2ccccc2[N+](=O)[O-])c1	-5	122	x	1	0	x
CC(=O)NCc1c(Cl)cccc1-n1cccc1	4	100	6	785*	x	0
COc1ccc2c(C(=O)CN3CC(C)OC(C)C3)c[nH]c2c1 (stereo not given)	-2	93	x	390*	-3	0
CCNC(=O)C1CC(=O)N(Cc2ccc3c(c2)OCO3)C(=Nc2ccc(F)cc2)S1 (stereo not given)	7	106	x	781*	2	1
CC(C)CC#Cc1ccc2c(c1)O[C@H](CN(C)Cc1ccc3c(c1)OCO3)[C@H](C)CN([C@@H](C)CO)S2(=O)=O	1	x	x	x	45	x
O=C(C[C@H]1CC[C@@H]2[C@H](COC[C@H](O)CN2CC2CCOCC2)O1)N1CCOCC1	5	x	-1	x	1	x
COCCn1c(C)cc(C(=O)CN2C(=O)NC3(CCCCCCC3)C2=O)c1C	-6	111	5	667*	4	0
C[C@H]1CN([C@@H](C)CO)C(=O)c2cccc(NS(=O)(=O)c3ccccc3)c2O[C@@H]1CN(C)C(=O)Nc1ccccc1	5	x	-1	x	6	x
CCC(=O)N1N=C(c2c(-c3ccccc3)c3cc(Cl)ccc3[nH]c2=O)CC1c1ccco1 (stereo not given)	x	110	x	0	x	x
COc1ccc2c(c1)[C@H]1[C@H](CO2)[C@H](c2ccccc2)[C@]2(C)C(=O)Nc3cc(C)ccc3C(=O)N12	0	90	15	463*	1	-1
COc1ccc(-c2nc(NC(=O)CCNC(=O)c3ccco3)sc2C)cc1	-3	106	-41	368*	-2	0
SMILES	PglD inh	Yeast superoxide	rRNA inh HTS	SUMO Mot1 rescue	Cneo AK release	Yeast Mot1 SUMO
CC(C)NC(=O)Nc1ccc2c(c1)C(=O)N(C)C[C@H](C)[C@H](CN(C)C(=O)OC(C)(C)C)O2	x	x	-3	x	x	x
O=C(NC1CCCC1)N1CCCCN2[C@H](CO)[C@H](c3ccc(-c4ccccc4)cc3)[C@H]2C1	-2	x	-5	x	0	x
O=C(C[C@H]1CC[C@@H]2[C@H](COC[C@@H](O)CN2Cc2ccc(Cl)cc2)O1)NCc1cccc(F)c1	-1	x	-7	x	2	x
Cc1ccc(-n2nc3c(=O)n(CCCC(=O)NCc4ccc(F)cc4)nc(C)c3c2C)cc1	-1	85	1	3	-2	x
CCCCCCC(C)n1[nH]c(=O)c2c(C)cc(=O)[nH]c21 (stereo not given)	-6	94	-1	531*	0	0
Cc1csc(=O)n1CC(=O)OCC(=O)Nc1cc([N+](=O)[O-])ccc1Cl	-6	123	0	485*	1	0
COc1cccc(/C=N/NC(=O)CNC(=O)c2ccco2)c1O	x	99	7	400*	x	-1
O=C(COC(=O)c1ccc([N+](=O)[O-])s1)c1ccc[nH]1	1	140	x	516*	-1	-3
Cc1ccc(-c2noc(C3CCCN(S(=O)(=O)c4ccc5ccccc5c4)C3)n2)o1 (stereo not given)	x	110	x	765*	x	0
CCN1CCN(CC(=O)N2N=CCC2c2ccccc2)CC1 (stereo not given)	1	90	x	805*	2	0
Cc1ccc(Cl)cc1N1CCN(C(=O)Cc2c(C(=O)O)[nH]c3ccc(Cl)cc23)CC1	x	102	-11	-22	x	x
CCOC(=O)c1ccc(NC(=S)NCCCN2CCOCC2)cc1	x	103	11	622*	x	0
COCC#Cc1ccc2c(c1)O[C@@H](CN(C)S(=O)(=O)c1cccc(F)c1)[C@H](C)CN([C@H](C)CO)S2(=O)=O	8	x	-5	x	0	x
COc1ccc(NC(=O)CSc2nnc(-c3ccccn3)n2-c2ccccc2)cc1OC	-3	101	x	475*	-3	0
COc1cc(CN2CCCC(CO)(Cc3cccc(Cl)c3)C2)cc2c1OCO2 (stereo not given)	-1	89	-4	+	-2	1
C[C@H]1CCCCO[C@@H](CN(C)C(=O)Cc2ccccc2)[C@@H](C)CN([C@@H](C)CO)C(=O)c2cc(NS(=O)(=O)c3cccs3)ccc2O1	-2	x	-4	x	1	x
COc1ccc(C(=O)O)cc1S(=O)(=O)NCCN(C)C	1	99	4	824*	3	0
Nc1cc[n+](CC(=O)Nc2ccccc2)cc1	x	101	25	799*	x	1
CNC(=O)C[C@@H]1CC[C@@H]2[C@H](COc3ccc(NC(=O)Nc4ccccc4F)cc3C(=O)N2C)O1	-1	x	-3	x	-3	x
CCOc1cc(/C=C/C(=O)NCCc2ccc(S(N)(=O)=O)cc2)ccc1OCC(C)C	x	107	-4	285	x	x
Cc1ccc(C)c(Nc2c([N+](=O)[O-])ccc3nonc23)c1	3	104	6	11	1	x
Cc1cc(=O)oc2cc(NS(=O)(=O)c3ccccc3)ccc12	6	107	-4	9	2	x
CCCNC(=O)N1[C@@H]2c3ccc(-c4cccc(OC)c4)c(=O)n3C[C@H]1[C@H](CO)[C@H]2C(=O)NC1CCC1	4	x	0	x	46	x
Cc1cccc(N2CCN(C(=O)CN3C(=O)NC(C)(C)C3=O)CC2)c1C	x	108	-18	527*	x	0

Source: PubChem (several laboratories)
